# From ChEMBL document CHEMBL4811250, “Discovery and Optimization of 2H-1λ2-Pyridin-2-one Inhibitors of Mutant Isocitrate Dehydrogenase 1 for the Treatment of Cancer” (J Med Chem, 2021)
# pIC50: −log10 of the molar value.
# System: not listed separately
# Test: Permeability of compound at pH 7.4 by PAMPA assay
# Format: ADME
# Settings: read-out: permeability
# Outline: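 Stirring double-sink PAMPA using a lipid/dodecane membrane tuned for GI passive permeability, pH 7.4 on donor and acceptor sides. Compound at 0.05 mM (0.5% DMSO), 30 min permeation at room temperature with donor stirring. Donor and acceptor concentrations read by UV plate reader.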
row,Papp [×10⁻⁶ cm/s],SMILES
1,24,CCc1cccc(CC)c1-n1c(CC2CCNC2)c(C(=O)N2CCNCC2)cc(-c2nc(-c3ccc(Cl)cc3)cs2)c1=O (stereo unspecified)

# System: not listed separately
# Test: Metabolic stability in rat liver microsomes assessed as half life incubated for 15 mins by high resolution LC/MS analysis
# Format: ADME, Microsome
# Settings: 0.25 h
# Outline: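 Rat liver microsomes (0.5 mg/mL protein) with 1.0 μM compound and NADPH regenerating system in 100 mM phosphate pH 7.4, 15 min at 37 °C. Quenched with acetonitrile containing albendazole internal standard. Percent remaining measured by high-resolution LC/MS.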
row,t1/2 [min],SMILES
1,7,CCc1cccc(CC)c1-n1c(CC2CCNC2)c(C(=O)N2CCNCC2)cc(-c2nc(-c3ccc(Cl)cc3)cs2)c1=O (stereo unspecified)

# System: not listed separately
# Test: Kinetic solubility of the compound in pH 7.4 phosphate buffer measured after 6 hrs by UV spectroscopy
# Format: physicochemical
# Settings: read-out: Kinetic_solubility
row,solubility kinetic at 6 h [µg/mL],SMILES
1,< 1,CCc1cccc(CC)c1-n1c(CC2CCNC2)c(C(=O)N2CCNCC2)cc(-c2nc(-c3ccc(Cl)cc3)cs2)c1=O (stereo unspecified)

# System: Isocitrate dehydrogenase [NADP] cytoplasmic (Homo sapiens), O75874 [R132H]
# Test: Inhibition of IDH1 R132H mutant (unknown origin) assessed as reduction in NADPH consumption using alpha-KG as substrate at 38 uM incubated for 5 mins by diaphorase/resazurin-coupled system relative to control
# Settings: not given
# Isocitrate dehydrogenase [NADP] cytoplasmic (Homo sapiens), O75874 [R132H], sequence (O75874 whole entry R132H): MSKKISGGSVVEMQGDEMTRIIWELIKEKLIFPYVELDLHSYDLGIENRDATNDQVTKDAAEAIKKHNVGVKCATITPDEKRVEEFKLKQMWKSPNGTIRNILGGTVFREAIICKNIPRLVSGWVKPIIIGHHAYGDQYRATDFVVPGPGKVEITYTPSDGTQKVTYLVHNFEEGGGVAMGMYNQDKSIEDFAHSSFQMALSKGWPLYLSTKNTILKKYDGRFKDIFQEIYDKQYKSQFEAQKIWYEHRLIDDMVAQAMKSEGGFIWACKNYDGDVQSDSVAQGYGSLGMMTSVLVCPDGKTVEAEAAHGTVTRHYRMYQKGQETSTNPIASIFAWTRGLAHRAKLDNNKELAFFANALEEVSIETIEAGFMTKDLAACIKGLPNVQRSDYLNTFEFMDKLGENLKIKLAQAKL
row,inhibition [%],SMILES
1,89,CCc1cccc(C)c1-n1c2c(cc(-c3nc(-c4ccc(Cl)cc4)cs3)c1=O)C(=O)CC(C)(C)C2
2,84,COc1ccc(OC)c(-n2c3c(cc(-c4nc(-c5ccc(Cl)cc5)cs4)c2=O)C(=O)CC(C)(C)C3)c1
3,91,CCc1ccccc1-n1c2c(cc(-c3nc(-c4ccc(Cl)cc4)cs3)c1=O)C(=O)CC(C)(C)C2
4,89,CCc1cccc(CC)c1-n1c2c(cc(-c3nc(-c4ccc(Cl)cc4)cs3)c1=O)C(=O)CC(C)(C)C2
5,97,COc1ncccc1-n1c2c(cc(-c3nc(-c4ccc(Cl)cc4)cs3)c1=O)C(=O)CC(C)(C)C2

# The remaining lines, values behind:
row,SMILES,inhibition [%]
1,CCc1cccc(CC)c1-n1c(C)c(C(=O)NCCNC)cc(-c2nc(-c3ccc(Cl)cc3)cs2)c1=O,101
2,CCc1cccc(CC)c1-n1c(C)c(C(=O)NCCN)cc(-c2nc(-c3ccc(Cl)cc3)cs2)c1=O,97
3,CCc1cccc(CC)c1-n1c(C)c(C(=O)N2CCNCC2)cc(-c2nc(-c3ccc(Cl)cc3)cs2)c1=O,103
4,CCc1cccc(CC)c1-n1c(C)c(C(=O)N(C)C)cc(-c2nc(-c3ccc(Cl)cc3)cs2)c1=O,98
5,CCc1cccc(CC)c1-n1c(C(C)C)c(C(=O)N2CCNCC2)cc(-c2nc(-c3ccc(Cl)cc3)cs2)c1=O,102
6,CCc1cccc(CC)c1-n1c(CC2CCNC2)c(C(=O)N2CCNCC2)cc(-c2nc(-c3ccc(Cl)cc3)cs2)c1=O (stereo unspecified),81

# System: Isocitrate dehydrogenase [NADP] cytoplasmic (Homo sapiens), O75874 [R132C]
# Test: Inhibition of IDH1 R132C mutant (unknown origin) assessed as reduction in NADPH consumption using alpha-KG as substrate at 38 uM incubated for 5 mins by diaphorase/resazurin-coupled system relative to control
# Settings: not given
# Isocitrate dehydrogenase [NADP] cytoplasmic (Homo sapiens), O75874 [R132C], sequence (O75874 whole entry R132C): as the sequence (O75874 whole entry R132H) above, with H132C counted along it
row,inhibition [%],SMILES
1,86,CCc1cccc(C)c1-n1c2c(cc(-c3nc(-c4ccc(Cl)cc4)cs3)c1=O)C(=O)CC(C)(C)C2
2,85,COc1ccc(OC)c(-n2c3c(cc(-c4nc(-c5ccc(Cl)cc5)cs4)c2=O)C(=O)CC(C)(C)C3)c1
3,83,CCc1ccccc1-n1c2c(cc(-c3nc(-c4ccc(Cl)cc4)cs3)c1=O)C(=O)CC(C)(C)C2
4,82,CCc1cccc(CC)c1-n1c2c(cc(-c3nc(-c4ccc(Cl)cc4)cs3)c1=O)C(=O)CC(C)(C)C2
5,80,COc1ncccc1-n1c2c(cc(-c3nc(-c4ccc(Cl)cc4)cs3)c1=O)C(=O)CC(C)(C)C2

# The remaining lines, values behind:
row,SMILES,inhibition [%]
1,CCc1cccc(CC)c1-n1c(C)c(C(=O)NCCNC)cc(-c2nc(-c3ccc(Cl)cc3)cs2)c1=O,96
2,CCc1cccc(CC)c1-n1c(C)c(C(=O)NCCN)cc(-c2nc(-c3ccc(Cl)cc3)cs2)c1=O,89
3,CCc1cccc(CC)c1-n1c(C)c(C(=O)N2CCNCC2)cc(-c2nc(-c3ccc(Cl)cc3)cs2)c1=O,93
4,CCc1cccc(CC)c1-n1c(C)c(C(=O)N(C)C)cc(-c2nc(-c3ccc(Cl)cc3)cs2)c1=O,86
5,CCc1cccc(CC)c1-n1c(C(C)C)c(C(=O)N2CCNCC2)cc(-c2nc(-c3ccc(Cl)cc3)cs2)c1=O,92
6,CCc1cccc(CC)c1-n1c(CC2CCNC2)c(C(=O)N2CCNCC2)cc(-c2nc(-c3ccc(Cl)cc3)cs2)c1=O (stereo unspecified),52

# Target: Isocitrate dehydrogenase [NADP] cytoplasmic (Homo sapiens, UniProt O75874, R132C)
# Test: Inhibition of IDH1 R132C mutant (unknown origin) assessed as reduction in NADPH consumption using alpha-KG as substrate incubated for 5 mins by diaphorase/resazurin-coupled system
# Settings: not given
# Isocitrate dehydrogenase [NADP] cytoplasmic (Homo sapiens, UniProt O75874, R132C), sequence (O75874 2-414 R132C limits assumed): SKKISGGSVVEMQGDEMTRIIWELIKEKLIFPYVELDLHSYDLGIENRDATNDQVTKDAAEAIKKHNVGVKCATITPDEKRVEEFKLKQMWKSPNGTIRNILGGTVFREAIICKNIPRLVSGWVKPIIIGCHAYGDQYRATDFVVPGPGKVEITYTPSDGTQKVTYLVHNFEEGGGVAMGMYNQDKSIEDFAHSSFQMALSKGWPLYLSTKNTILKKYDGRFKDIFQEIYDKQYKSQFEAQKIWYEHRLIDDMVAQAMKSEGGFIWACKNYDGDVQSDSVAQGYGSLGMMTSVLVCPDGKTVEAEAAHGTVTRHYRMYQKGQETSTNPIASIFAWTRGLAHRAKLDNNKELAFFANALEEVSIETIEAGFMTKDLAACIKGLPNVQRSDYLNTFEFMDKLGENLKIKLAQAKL
row,pIC50,SMILES
1,6.30,CCc1cccc(C)c1-n1c2c(cc(-c3nc(-c4ccc(Cl)cc4)cs3)c1=O)C(=O)CC(C)(C)C2
2,6.00,COc1ccc(OC)c(-n2c3c(cc(-c4nc(-c5ccc(Cl)cc5)cs4)c2=O)C(=O)CC(C)(C)C3)c1
3,6.06,CCc1ccccc1-n1c2c(cc(-c3nc(-c4ccc(Cl)cc4)cs3)c1=O)C(=O)CC(C)(C)C2
4,6.62,CCc1cccc(CC)c1-n1c2c(cc(-c3nc(-c4ccc(Cl)cc4)cs3)c1=O)C(=O)CC(C)(C)C2
5,5.89,COc1ncccc1-n1c2c(cc(-c3nc(-c4ccc(Cl)cc4)cs3)c1=O)C(=O)CC(C)(C)C2

# Further lines, the molecule ahead of its results:
row,SMILES,pIC50
1,CCc1cccc(CC)c1-n1c(C)c(C(=O)NCCNC)cc(-c2nc(-c3ccc(Cl)cc3)cs2)c1=O,6.49
2,CCc1cccc(CC)c1-n1c(C)c(C(=O)NCCN)cc(-c2nc(-c3ccc(Cl)cc3)cs2)c1=O,5.70
3,CCc1cccc(CC)c1-n1c(C)c(C(=O)N2CCNCC2)cc(-c2nc(-c3ccc(Cl)cc3)cs2)c1=O,5.82
4,CCc1cccc(CC)c1-n1c(C)c(C(=O)N(C)C)cc(-c2nc(-c3ccc(Cl)cc3)cs2)c1=O,5.70
5,CCc1cccc(CC)c1-n1c(C(C)C)c(C(=O)N2CCNCC2)cc(-c2nc(-c3ccc(Cl)cc3)cs2)c1=O,6.41

# Target: Isocitrate dehydrogenase [NADP] cytoplasmic (Homo sapiens, UniProt O75874, R132H)
# Test: Inhibition of IDH1 R132H mutant (unknown origin) assessed as reduction in NADPH consumption using alpha-KG as substrate incubated for 5 mins by diaphorase/resazurin-coupled system
# Settings: not given
# Isocitrate dehydrogenase [NADP] cytoplasmic (Homo sapiens, UniProt O75874, R132H), sequence (O75874 2-414 R132H limits assumed): as the sequence (O75874 2-414 R132C limits assumed) above, with C131H counted along it
row,pIC50,SMILES
1,6.10,CCc1cccc(C)c1-n1c2c(cc(-c3nc(-c4ccc(Cl)cc4)cs3)c1=O)C(=O)CC(C)(C)C2
2,5.80,COc1ccc(OC)c(-n2c3c(cc(-c4nc(-c5ccc(Cl)cc5)cs4)c2=O)C(=O)CC(C)(C)C3)c1
3,5.70,CCc1ccccc1-n1c2c(cc(-c3nc(-c4ccc(Cl)cc4)cs3)c1=O)C(=O)CC(C)(C)C2
4,6.16,CCc1cccc(CC)c1-n1c2c(cc(-c3nc(-c4ccc(Cl)cc4)cs3)c1=O)C(=O)CC(C)(C)C2
5,6.00,COc1ncccc1-n1c2c(cc(-c3nc(-c4ccc(Cl)cc4)cs3)c1=O)C(=O)CC(C)(C)C2

# Further lines, the molecule ahead of its results:
row,SMILES,pIC50
1,CCc1cccc(CC)c1-n1c(C)c(C(=O)NCCNC)cc(-c2nc(-c3ccc(Cl)cc3)cs2)c1=O,6.06
2,CCc1cccc(CC)c1-n1c(C)c(C(=O)NCCN)cc(-c2nc(-c3ccc(Cl)cc3)cs2)c1=O,6.42
3,CCc1cccc(CC)c1-n1c(C)c(C(=O)N2CCNCC2)cc(-c2nc(-c3ccc(Cl)cc3)cs2)c1=O,6.68
4,CCc1cccc(CC)c1-n1c(C)c(C(=O)N(C)C)cc(-c2nc(-c3ccc(Cl)cc3)cs2)c1=O,5.92
5,CCc1cccc(CC)c1-n1c(C(C)C)c(C(=O)N2CCNCC2)cc(-c2nc(-c3ccc(Cl)cc3)cs2)c1=O,6.38
6,CCc1cccc(CC)c1-n1c(CC2CCNC2)c(C(=O)N2CCNCC2)cc(-c2nc(-c3ccc(Cl)cc3)cs2)c1=O (stereo unspecified),5.00
